Measured values reported in article PMC7884954 (International Journal of Nanomedicine, 2021).

How the values were obtained:
SK-OV-3 cells [1] = assay: In vitro cytotoxicity; type: cell-based, human
Outline: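 SK-OV-3 cells (IMDM, 10% FCS, non-essential amino acids, 37°C, 7% CO2) were seeded at 10,000/well and left to adhere overnight. They were exposed to a concentration series of free drug (in DMSO) or formulations for 4 h, then switched to fresh medium without irradiation (dark). Next day, MTT (2 mg.mL−1) was added for 4 h, formazan was dissolved in DMSO, and A570 was read. Untreated cells were set as 100%. Three independent experiments; IC50 from non-linear fit.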

SK-OV-3 cells [2] = assay: In vitro genotoxicity, alkaline comet assay; type: cell-based, human; conditions: SK-OV-3, 4 h, equitoxic dose, light dose 0.05 Jcm^−2
Outline: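 SK-OV-3 cells (100,000/well, six-well plate) adhered overnight, then treated with test formulations for 4 h at 37 °C. After a medium change, cells were irradiated at an equitoxic light dose giving 80% viability and returned for 12 h. Cells were trypsinised, washed twice in PBS, set to 80,000 cells/mL and embedded in 1% low-melting agarose. Slides were ethanol-fixed (70%, 20 min), SYBR Safe-stained and viewed by fluorescence microscopy; 50 comets scored per formulation.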

Ex vivo hemolysis assay = conditions: human, washed red blood cells (RBC suspension diluted 1:50), pH 7.4
Outline: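 Donor blood in EDTA was spun at 500× g for 5 min. RBCs were washed three times in DPBS pH 7.4, then diluted 1:50 in PBS. The suspension was incubated with test formulations in V-bottom plates for 1 h at 37 °C with orbital shaking. After centrifugation, supernatant absorbance was read at 540 nm. Triton X-100 defined 100% hemolysis, with saline as the other control. Triplicates, mean ± S.D.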

[3] = system: female albino (BALB/c) mice; assay: In vivo acute toxicity: body visceral index; conditions: i.v., post 7 days
Outline: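 Female BALB/c mice (30–35 g, 8–10 weeks; 22 ± 2 °C, 12 h light/dark) were randomised into 6 groups of 3. Free drugs in 0.1% DMSO, formulations or saline were given i.v. via tail vein as two equal doses on days 1 and 3 (mTHPC 0.15 mg.kg−1, THP 5 mg.kg−1 equivalent). On day 7, after cervical dislocation, heart, kidney, liver and lungs were washed in saline and weighed. Organ-to-body weight index was compared with controls; mean ± S.D.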

blood plasma = assay: Activated partial thromboplastin time test
Outline: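 Plasma was separated from fresh blood by centrifugation at 5000x g for 5 min. It was mixed with an equal volume of test formulation and aPTT reagent, and coagulation was activated with pre-warmed […] CaCl2. Clotting time (s) was recorded spectrophotometrically on a coagulation analyzer, […]. Triplicates, mean ± S.D.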

SK-OV-3 cells [4] = assay: Cellular uptake pathway analysis with chlorpromazine and Filipin-III; type: cell-based, human; conditions: 30 µM chlorpromazine, 15 µM Filipin III, light dose 0.5 Jcm^−2
Outline: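 SK-OV-3 cells seeded at 10,000/well, adhered overnight (37 °C, 5% CO2), washed in PBS with Ca2+/Mg2+. Pre-incubated 1 h with chlorpromazine (30 µM) or Filipin III (15 µM), then exposed to test formulations or free drugs in DMSO (photosensitiser 1.5 µM, chemotherapeutic 50 µM) for a total of 4 h. Medium replaced, irradiated 0.50 J.cm−2, MTT after 24 h; un-irradiated dark control.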

[5] = system: female albino (BALB/c) mice; assay: In vivo acute toxicity: serum biochemical analysis; conditions: i.v., after 7 days
Outline: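 Female BALB/c mice (30–35 g, 8–10 weeks) were used in groups of 3. Free drugs in 0.1% DMSO, formulations or saline were given i.v. via tail vein as two equal doses on days 1 and 3 (mTHPC 0.15 mg.kg−1, THP 5 mg.kg−1 equivalent). On day 7, blood was drawn under anesthesia by thoracic puncture and spun at 1200x g for 10 min. Supernatant was stored at −20 °C and then analysed on a serum biochemistry analyzer.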

SK-OV-3 cells [6] = assay: Assessment of reactive oxygen species; type: cell-based, human; conditions: mTHPC 5 µM, THP 50 µM, 4 h, light dose 0.5 J.cm^−2 vs dark
Outline: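 SK-OV-3 cells (IMDM, 10% FCS, non-essential amino acids, 37°C, 7% CO2) were seeded at 25,000/well overnight and washed with DPBS pH 7.4 containing Ca2+/Mg2+. They were loaded with 25 µM H2DCFDA for 1 h at 37 °C, washed, then exposed to free drug or formulation for 4 h at 37°C. After medium exchange, cells were irradiated at 652 nm, lysed, and read at λex 485/λem 520 nm.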

[7] = system: female albino (BALB/c) mice; assay: In vivo acute toxicity: histopathological examinations; conditions: i.v., after 7 days, H&E stain
Outline: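 Female BALB/c mice (30–35 g, 8–10 weeks) were randomised to 6 groups (n=3) and given test formulations i.v. via tail vein as two equal doses on days 1 and 3; the saline group was the control. OECD 425 was followed except for the i.v. route. At day 7 mice were killed by cervical dislocation. Heart, liver, kidney and lungs were saline-washed, sectioned by rotary microtome, H&E-stained and examined by light microscopy.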

## Oc1cccc(-c2c3nc(c(-c4cccc(O)c4)c4ccc([nH]4)c(-c4cccc(O)c4)c4nc(c(-c5cccc(O)c5)c5ccc2[nH]5)CC4)C=C3)c1 [mTHPC, 5, 10, 15, 20-tetrakis (3-hydroxyphenyl) chlorin]
SK-OV-3 cells [1]; SK-OV-3, without irradiation, highest mTHPC concentration 5 µM
  Reduction of cell viability (dark toxicity): 18.51 ± 1.87%
SK-OV-3 cells [2]
  DNA damage class (olive tail moment, comet assay): class-II (class-II damage (5–20%; low damage))
Ex vivo hemolysis assay
  hemolysis at 1 h: 14%
[3]
  Visceral body index: kidney weight vs control group: slight increase in the organ weight
Blood plasma
  aPTT coagulation time: 60.2 s
SK-OV-3 cells [4]
  Cellular uptake mechanism: None of the inhibitors was able to minimize the uptake
[5]
  ALT level vs control group: increased
  AST level vs control group: slightly higher
  Bilirubin level vs control group: slightly higher
  Creatinine level vs control: increased
  Total protein level: slight increase
SK-OV-3 cells [6]
  Intracellular ROS production: increased levels of intracellular ROS

## COc1cccc2c1C(=O)c1c(O)c3c(c(O)c1C2=O)C[C@@](O)(C(=O)CO)C[C@@H]3O[C@H]1C[C@H](N)[C@H](O[C@@H]2CCCCO2)[C@H](C)O1 [THP, [2″R]‐4′‐O‐tetrahydropyranyl‐doxorubicin]
SK-OV-3 cells [1]; SK-OV-3, dose of 100 µM, no irradiation
  Cytotoxicity (reduction in cell viability): 72.26 ± 5.40%
SK-OV-3 cells [2]
  DNA damage class (olive tail moment, comet assay): class-II (class-II damage (5–20%; low damage))
Ex vivo hemolysis assay
  hemolysis at 1 h: 20%
[3]
  Visceral body index: kidney weight vs control group: slight increase in the organ weight
  Visceral body index: liver weight vs control group: highest increase
Blood plasma
  aPTT coagulation time: 127.7 s
[7]
  Histopathology: kidney: signs of necrosis, apoptosis, as well as congestion of the renal tissue
  Histopathology: liver: some signs of the apoptotic cells with fibrosis, pyknosis (condensation of nuclei due to apoptosis) and hepatic lesions
  Histopathology: lungs: small changes in the lung′s histology with the breakage of the lung′s fiber
SK-OV-3 cells [4]
  Cellular uptake mechanism: None of the inhibitors was able to minimize the uptake
[5]
  ALP level vs control group: highest increase
  ALT level vs control group: increased
  AST level vs control group: highest level
  Bilirubin level vs control group: slightly higher
  Creatinine level vs control: increased
  Total protein level: slight increase
  Uric acid level vs control group: moderately increased
SK-OV-3 cells [6]
  Intracellular ROS production: no significant difference in the ROS levels
